# Measured values from ChEMBL document CHEMBL1255417, “Correlation between in vitro activity of posaconazole and in vivo efficacy against Rhizopus oryzae infection in mice” (Antimicrob Agents Chemother, 2010).
# Calls of active or inactive are those of the source. The calls are words filed in the database; no cut-off is given here.
# How the values were obtained:
# [1] = tested on: Rhizopus arrhizus; test: Antifungal activity against drug-susceptible Rhizopus oryzae UTHSC 02-2882 by broth microdilution method; assay type: functional
# In short: (§1)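 Broth microdilution MIC in µg/ml, run per the CLSI (formerly NCCLS) guideline for filamentous fungi, M38-A2.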
# [2] = tested on: Rhizopus arrhizus; test: Antifungal activity against drug-susceptible Rhizopus oryzae UTHSC 04-1241 by broth microdilution method; assay type: functional
# In short: (§2)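 CLSI broth microdilution for filamentous fungi (M38-A2); MIC recorded in µg/ml against clinical isolates; breakpoints applied at 24 h.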
# [3] = tested on: Rhizopus arrhizus; test: Antifungal activity against drug-susceptible Rhizopus oryzae UTHSC 06-329 by broth microdilution method; assay type: functional
# In short: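 Posaconazole MIC in ug/ml, determined by broth microdilution following the CLSI guidelines for moulds (M38-A2).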
# [4] = tested on: Rhizopus arrhizus; test: Antifungal activity against drug-susceptible Rhizopus oryzae UTHSC 03-1826 by broth microdilution method; assay type: functional; in short: as §1
# [5] = tested on: Rhizopus arrhizus; test: Antifungal activity against drug-susceptible Rhizopus oryzae UTHSC 03-547 by broth microdilution method; assay type: functional; in short: as §2
# [6] = tested on: Rhizopus arrhizus; test: Antifungal activity against drug-susceptible Rhizopus oryzae UTHSC 02-439 by broth microdilution method; assay type: functional; in short: as §1
# [7] = tested on: Rhizopus arrhizus; test: Antifungal activity against drug-susceptible Rhizopus oryzae UTHSC 03-511 by broth microdilution method; assay type: functional; in short: as §2
# [8] = tested on: Rhizopus arrhizus; test: Antifungal activity against drug-susceptible Rhizopus oryzae UTHSC 03-3110 by broth microdilution method; assay type: functional; in short: as §2
# [9] = tested on: Rhizopus arrhizus; test: Antifungal activity against drug-susceptible Rhizopus oryzae UTHSC 03-2970 by broth microdilution method; assay type: functional; in short: as §1
# [10] = tested on: Rhizopus arrhizus; test: Antifungal activity against drug-intermediate Rhizopus oryzae UTHSC 05-3032 by broth microdilution method; assay type: functional; in short: as §1
# [11] = tested on: Rhizopus arrhizus; test: Antifungal activity against drug-susceptible Rhizopus oryzae UTHSC 06-89 at 5 ug by disk diffusion assay; assay type: functional; conditions: read-out: DIZ
# [12] = tested on: Rhizopus arrhizus; test: Antifungal activity against drug-susceptible Rhizopus oryzae UTHSC 04-1613 at 5 ug by disk diffusion assay; assay type: functional; conditions: read-out: DIZ
# In short: (§3)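 Neo-Sensitabs tablet diffusion on Mueller-Hinton agar, following guidelines for molds; 9 mm tablets containing 5 µg posaconazole; inhibition zone diameter measured in mm; zone breakpoints applied at 24 h.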
# [13] = tested on: Rhizopus arrhizus; test: Antifungal activity against drug-susceptible Rhizopus oryzae UTHSC 04-2459 at 5 ug by disk diffusion assay; assay type: functional; conditions: read-out: DIZ; in short: as §3
# [14] = tested on: Rhizopus arrhizus; test: Antifungal activity against drug-susceptible Rhizopus oryzae UTHSC 06-731 at 5 ug by disk diffusion assay; assay type: functional; conditions: read-out: DIZ
# [15] = tested on: Rhizopus arrhizus; test: Antifungal activity against drug-susceptible Rhizopus oryzae UTHSC 05-2975 at 5 ug by disk diffusion assay; assay type: functional; conditions: read-out: DIZ
# In short: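 Neo-Sensitabs tablet diffusion on Mueller-Hinton agar, run per the mould guidelines. Tablets are 9 mm in diameter and carry 5 ug posaconazole. The read-out is the inhibition zone diameter in mm.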
# [16] = tested on: Rhizopus arrhizus; test: Antifungal activity against drug-intermediate Rhizopus oryzae UTHSC 03-285 at 5 ug by disk diffusion assay; assay type: functional; conditions: read-out: DIZ
# In short: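 Neo-Sensitabs tablet diffusion on Mueller-Hinton agar, following the guidelines for molds. Tablets were 9 mm in diameter and held 5 µg of drug. The read-out was inhibition zone diameter in mm.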
# [17] = tested on: Rhizopus arrhizus; test: Antifungal activity against drug-susceptible Rhizopus oryzae UTHSC 06-4133 after 24 to 48 hrs; assay type: functional
# In short: (§4)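 Minimum fungicidal concentration taken from the broth microdilution plates. From each well with complete inhibition (optically clear), 20 ul is plated on potato dextrose agar. Plates are incubated at 35°C for 24 to 48 h. The MFC is the lowest drug concentration giving no growth.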
# [18] = tested on: Rhizopus arrhizus; test: Antifungal activity against drug-susceptible Rhizopus oryzae UTHSC 04-443 after 24 to 48 hrs; assay type: functional
# In short: (§5)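 Minimum fungicidal concentration: 20 µl from each microdilution well showing complete inhibition (optically clear) plated on potato dextrose agar, incubated 35°C for 24 to 48 h; MFC taken as lowest drug concentration giving no growth.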
# [19] = tested on: Rhizopus arrhizus; test: Antifungal activity against drug-susceptible Rhizopus oryzae UTHSC 04-2459 after 24 to 48 hrs; assay type: functional; in short: as §5
# [20] = tested on: Rhizopus arrhizus; test: Antifungal activity against drug-susceptible Rhizopus oryzae UTHSC 06-731 after 24 to 48 hrs; assay type: functional
# [21] = tested on: Rhizopus arrhizus; test: Antifungal activity against drug-susceptible Rhizopus oryzae UTHSC 06-2457 after 24 to 48 hrs; assay type: functional; in short: as §4
# [22] = tested on: Rhizopus arrhizus; test: Antifungal activity against drug-susceptible Rhizopus oryzae UTHSC 06-2374 after 24 to 48 hrs; assay type: functional; in short: as §4
# [23] = tested on: Rhizopus arrhizus; test: Antifungal activity against drug-susceptible Rhizopus oryzae UTHSC 03-112 after 24 to 48 hrs; assay type: functional
# [24] = tested on: Rhizopus arrhizus; test: Antifungal activity against drug-susceptible Rhizopus oryzae UTHSC 06-3827 after 24 to 48 hrs; assay type: functional; in short: as §4
# [25] = tested on: Rhizopus arrhizus; test: Antifungal activity against drug-susceptible Rhizopus oryzae UTHSC 05-3111 after 24 to 48 hrs; assay type: functional; in short: as §4
# [26] = tested on: Rhizopus arrhizus; test: Antifungal activity against drug-susceptible Rhizopus oryzae UTHSC 05-1679 after 24 to 48 hrs; assay type: functional; in short: as §5
# [27] = tested on: Rhizopus arrhizus; test: Antifungal activity against drug-susceptible Rhizopus oryzae infected in OF1 mouse assessed as mouse survival at 30 mg/kg, po bid treated 24 hrs after fungal infection; assay type: functional
# [28] = tested on: Rhizopus arrhizus; test: Antifungal activity against drug-susceptible Rhizopus oryzae UTHSC 02-2882 infected in OF1 mouse assessed as reduction in brain fungal load at 10-30 mg/kg, po bid treated 24 hrs after fungal infection; assay type: functional, organism-based
# In short: (§6)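 Tissue burden in immunosuppressed male OF1 mice, using cyclophosphamide 200 mg/kg i.p. plus 5-fluorouracil 150 mg/kg i.v. on day −1. Mice received 2 × 10^4 CFU i.v. by tail vein, then oral gavage at 10, 20 or 30 mg/kg BID from 24 h post-challenge, with ceftazidime cover; untreated controls. Groups of 10 were killed on day 4. Kidneys and brains were homogenized in 2 ml saline, serially diluted 10-fold, plated on PDA and counted after 24 h at 35°C.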
# [29] = tested on: Rhizopus arrhizus; test: Antifungal activity against drug-intermediate Rhizopus oryzae UTHSC 07-365 infected in OF1 mouse assessed as reduction in brain fungal load at 10-30 mg/kg, po bid treated 24 hrs after fungal infection; assay type: functional, organism-based; in short: as §6
# [30] = tested on: Serum; test: Drug level in human serum at 400 mg, po bid; assay type: ADME, organism-based; conditions: in vivo
# [31] = tested on: Rhizopus arrhizus; test: Antifungal activity against drug-intermediate Rhizopus oryzae UTHSC 03-3165 by broth microdilution method; assay type: functional; in short: as §1
compound,measurement,setting,value
CC[C@@H]([C@H](C)O)n1ncn(-c2ccc(N3CCN(c4ccc(OC[C@@H]5CO[C@@](Cn6cncn6)(c6ccc(F)cc6F)C5)cc4)CC3)cc2)c1=O [POSACONAZOLE],MIC,[1],0.25 µg/mL
same,MIC,[2],0.5 µg/mL
same,MIC,[3],0.5 µg/mL
same,MIC,[4],0.5 µg/mL
same,MIC,[5],0.25 µg/mL
same,MIC,[6],0.25 µg/mL
same,MIC,[7],0.25 µg/mL
same,MIC,[8],1 µg/mL
same,MIC,[9],1 µg/mL
same,MIC,[10],2 µg/mL
same,zone of inhibition at 5 µg/disc,[11],23 mm
same,zone of inhibition at 5 µg/disc,[12],22 mm
same,zone of inhibition at 5 µg/disc,[13],18 mm
same,zone of inhibition at 5 µg/disc,[14],17 mm
same,zone of inhibition at 5 µg/disc,[15],20 mm
same,zone of inhibition at 5 µg/disc,[16],15 mm
same,MFC,[17],1 µg/mL
same,MFC,[18],1 µg/mL
same,MFC,[19],0.5 µg/mL
same,MFC,[20],0.5 µg/mL
same,MFC,[21],> 16 µg/mL
same,MFC,[22],1 µg/mL
same,MFC,[23],1 µg/mL
same,MFC,[24],16 µg/mL
same,MFC,[25],2 µg/mL
same,MFC,[26],0.5 µg/mL
same,Activity,[27],30%
same,Activity,[28],Active
same,Activity,[29],inactive
same,Drug uptake,[30],< 1 µg/mL
same,MIC,[31],2 µg/mL
